This is an account of results in ChEMBL document CHEMBL3779820, “Discovery of a Novel Inhibitor of Histone Lysine-Specific Demethylase 1A (KDM1A/LSD1) as Orally Active Antitumor Agent” (J Med Chem, 2016).

In general, inhibition refers to the change of the read-out against control, counted positive when it falls. Usually IC50 stands for the concentration needed to halve the response being measured. The term Tmax denotes the time from dosing to the highest level.

The structures appear in SMILES notation. The source made the active and inactive calls. The rule behind the calls is not given here. Some results are limits rather than exact numbers.

Series [1] is described as follows: Anticlonogenic activity against 129sv mouse APL blast cells assessed as inhibition of colony formation of cells at 0.25 uM measured after 7 days relative to control. The format is functional. The conditions noted are these: 168 h.
Series [2] concerns the target T1, Lysine-specific histone demethylase 2 (Homo sapiens, UniProt Q8NB78).
T1 sequence (Q8NB78 whole entry): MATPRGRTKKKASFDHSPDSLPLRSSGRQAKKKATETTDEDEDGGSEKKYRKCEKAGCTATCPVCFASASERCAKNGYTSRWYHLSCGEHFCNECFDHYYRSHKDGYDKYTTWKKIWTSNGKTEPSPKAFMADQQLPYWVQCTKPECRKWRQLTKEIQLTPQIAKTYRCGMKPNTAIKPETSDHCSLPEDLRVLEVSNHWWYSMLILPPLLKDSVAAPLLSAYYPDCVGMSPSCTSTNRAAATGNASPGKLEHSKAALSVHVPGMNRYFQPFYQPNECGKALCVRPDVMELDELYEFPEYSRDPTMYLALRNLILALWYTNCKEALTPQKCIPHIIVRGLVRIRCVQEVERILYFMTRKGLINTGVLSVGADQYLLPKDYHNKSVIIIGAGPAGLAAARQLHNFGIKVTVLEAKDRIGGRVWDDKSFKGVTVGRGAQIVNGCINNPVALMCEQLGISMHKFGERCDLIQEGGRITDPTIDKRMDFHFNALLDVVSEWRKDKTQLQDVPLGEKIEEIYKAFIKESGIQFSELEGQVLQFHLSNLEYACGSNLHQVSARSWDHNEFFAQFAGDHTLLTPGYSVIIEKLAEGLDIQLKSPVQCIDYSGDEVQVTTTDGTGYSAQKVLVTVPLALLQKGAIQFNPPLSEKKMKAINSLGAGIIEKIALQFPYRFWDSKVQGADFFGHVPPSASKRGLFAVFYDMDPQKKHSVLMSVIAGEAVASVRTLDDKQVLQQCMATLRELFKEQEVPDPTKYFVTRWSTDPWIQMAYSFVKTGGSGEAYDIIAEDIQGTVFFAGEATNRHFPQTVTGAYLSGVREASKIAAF
The experiment in a line: Inhibition of KDM1B (unknown origin).

Series [3] is described as follows: Anticlonogenic activity against human THP1 cells assessed as inhibition of colony formation of cells at 0.5 uM measured after 13 days relative to control. To be noted: THP-1, […]. The format is functional. The procedure, abridged:
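THP-1 cells (RPMI, 10% FBS, 2 mM L-glutamine, 37°C, 5% CO2) plated at 250 cells/plate in enriched methylcellulose medium with compound at 0.5 µM for 13 days.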

In series [4] the target is Lysine-specific histone demethylase 1A (Homo sapiens) (UniProt O60341). The experiment in a line: Inhibition of KDM1A in human NB4 cells assessed as increase in CD11b mRNA expression at biochemical IC50 measured after 24 hrs by RT-PCR analysis relative to control. The format is cell-based. The conditions noted are these: NB-4.
The target is the same in series [5]. The experiment in a line: Inhibition of KDM1A in human NB4 cells assessed as increase in GFI1B mRNA expression at biochemical IC50 measured after 24 hrs by RT-PCR analysis relative to control. To be noted: NB-4. The format is cell-based.
For the next series, the target named is LSD1/CoREST complex (Homo sapiens, UniProt O60341). The series is described as follows: Inhibition of human recombinant KDM1A/CoREST expressed in Escherichia coli using mono-methylated H3-K4 peptide as substrate assessed as H2O2 release preincubated for 15 mins followed by substrate addition measured for 12 mins by fluorescence-based microplate reader analysis. In a few lines:
(§1)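 Human recombinant KDM1A/CoREST, KDM1B, MAO A and MAO B used as enzyme sources; compounds incubated with the enzyme and results expressed as IC50.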

The target in series [6] is T2, Amine oxidase [flavin-containing] A (Homo sapiens, UniProt P21397).
T2 sequence (P21397 whole entry): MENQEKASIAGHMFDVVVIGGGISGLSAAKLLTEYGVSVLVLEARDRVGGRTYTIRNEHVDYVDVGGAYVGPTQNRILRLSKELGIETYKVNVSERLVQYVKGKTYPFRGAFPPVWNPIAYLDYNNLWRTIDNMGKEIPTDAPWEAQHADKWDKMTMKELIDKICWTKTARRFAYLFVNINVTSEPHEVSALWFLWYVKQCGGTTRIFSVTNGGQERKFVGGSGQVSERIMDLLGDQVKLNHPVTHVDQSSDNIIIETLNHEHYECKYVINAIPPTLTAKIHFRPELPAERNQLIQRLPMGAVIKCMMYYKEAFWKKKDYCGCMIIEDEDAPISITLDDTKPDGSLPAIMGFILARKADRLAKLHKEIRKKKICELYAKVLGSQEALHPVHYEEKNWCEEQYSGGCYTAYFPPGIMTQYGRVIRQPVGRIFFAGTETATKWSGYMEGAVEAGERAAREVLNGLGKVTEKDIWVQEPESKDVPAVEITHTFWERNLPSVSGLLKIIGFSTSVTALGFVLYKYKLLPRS
The series is described as follows: Inhibition of human recombinant MAOA expressed in Pichia pastoris preincubated for 15 mins measured after 30 mins by bioluminescent-coupled assay. In a few lines: as §1

In series [7] the test system is THP-1. The experiment in a line: Induction of differentiation of human THP1 cells assessed assessed as alteration in morphology of colonies after 13 days by May Grunwald-Giemsa staining based assay. The format is functional, cell-based. In a few lines: (§2)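 THP-1 cells cultured 13 days in semisolid methylcellulose with compound at 0.5 µM; colony morphology imaged, and cells recovered at end of culture examined as May Grunwald-Giemsa-stained cytospin preparations.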

Series [8] is described as follows: Antitumor activity against 129SvEv mouse APL blast cells implanted in nonirradiated 129SvEv mouse assessed as increase in survival of leukemic mouse at 0.0125 mg/kg, ip administered for 5 days per week for 2 weeks by Kaplan-Meier plot analysis relative to vehicle control. The format is functional. The procedure, abridged: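 One million leukemic blasts from 129SvEv mice given iv to non-irradiated syngeneic recipients; groups of at least 6 mice randomized. Dosing began once blasts appeared in peripheral blood (about day 10). Drug dissolved in 40% PEG 400 in 5% glucose and given ip. Survival compared with the vehicle group by Kaplan–Meier analysis.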

The subject of series [9] is THP-1. The experiment in a line: Induction of differentiation of human THP1 cells after 13 days by cytospin assay. The format is functional, cell-based. The procedure, abridged: as §2
The target in series [10] is T3, Amine oxidase [flavin-containing] B (Homo sapiens, UniProt P27338).
T3 sequence (P27338 whole entry): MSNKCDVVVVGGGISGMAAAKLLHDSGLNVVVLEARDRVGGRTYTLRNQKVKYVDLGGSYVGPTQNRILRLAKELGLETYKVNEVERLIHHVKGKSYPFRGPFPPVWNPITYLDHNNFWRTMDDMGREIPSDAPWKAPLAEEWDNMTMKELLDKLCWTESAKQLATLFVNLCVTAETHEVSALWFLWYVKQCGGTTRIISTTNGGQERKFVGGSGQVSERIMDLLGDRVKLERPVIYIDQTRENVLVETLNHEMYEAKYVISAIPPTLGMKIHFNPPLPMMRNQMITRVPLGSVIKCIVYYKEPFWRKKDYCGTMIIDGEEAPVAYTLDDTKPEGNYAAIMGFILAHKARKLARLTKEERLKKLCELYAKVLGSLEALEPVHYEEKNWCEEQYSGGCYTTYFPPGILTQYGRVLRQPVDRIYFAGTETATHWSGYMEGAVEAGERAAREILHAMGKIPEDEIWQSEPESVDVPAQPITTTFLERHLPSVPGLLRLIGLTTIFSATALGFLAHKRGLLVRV
The experiment in a line: Inhibition of human recombinant MAOB expressed in Pichia pastoris preincubated for 15 mins measured after 30 mins by bioluminescent-coupled assay. In a few lines:
as §1

Series [11] in a line: Tmax in CD1 mouse at 15 mg/kg, po administered as single dose. The format is ADME, organism-based. To be noted: in vivo. The procedure, abridged:
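Single dose to CD1 mice: 5 mg/kg iv in 5% glucose with 10% tween 80, or 15 mg/kg orally in 5% glucose with 40% PEG. Plasma parameters derived from concentration–time profiles.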

The next series is filed under the species Homo sapiens. The series is described as follows: Selectivity ratio of IC50 for human recombinant MAOA expressed in Pichia pastoris to IC50 for human recombinant KDM1A/CoREST expressed in Escherichia coli.

`N[C@@H]1C[C@H]1c1ccc(NC(=O)c2ccccc2)cc1`: the inhibition at 0.25 µM in series [1] was determined as 73%. Moreover, the IC50 in series [2] is 58300 nM. In addition, the inhibition at 0.5 µM in series [3] came to 8%.
As to `CN1CCN(c2ccc(C(=O)Nc3ccc([C@H]4C[C@@H]4N)cc3)cc2)CC1`, the fold change (FC) stood at 3.1 in series [4] and 3 in [5]. The IC50 at LSD1/CoREST complex is 230 nM.
In the case of `CN1CCN(c2ccc(C(=O)Nc3ccc([C@@H]4C[C@H]4N)cc3)cc2)CC1` [listing 1 of 2 here], the IC50 on LSD1/CoREST complex was determined as 84 nM.
Consider `N[C@H]1CC[C@H](N[C@@H]2C[C@H]2c2ccccc2)CC1`, for which the fold change (FC) in series [4] was 5.1; in [5], 7. For the same compound, the figures for the IC50 in [6] and in series [2] were 48400 nM and 43400 nM, respectively. Besides, the inhibition at 0.25 µM in series [1] amounted to 84%. Moreover, the outcome with THP-1 [7] and with THP-1 [9] was Active. Further, in series [3], the inhibition at 0.5 µM was 58%. Also, the Activity in series [8] came to 14%.
Consider `CN1CCN(c2ccc(C(=O)Nc3ccc([C@@H]4C[C@H]4N)cc3)cc2)CC1` [listing 2 of 2 here], for which the fold change (FC) is 3.9 in series [4] and 4.2 in series [5].
For `N[C@@H]1C[C@H]1c1ccc(NC(=O)c2ccc(-c3ccoc3)cc2)cc1` (racemic), the IC50 in series [10] was found to be 87 nM; in [6] it was 40 nM; in [2], 51000 nM; at LSD1/CoREST complex, 22.5 nM.
Regarding `N[C@@H]1C[C@H]1c1ccc(NC(=O)c2ccc(N3CCOC3=O)cc2)cc1` (racemic), the half-maximal inhibitory concentration (IC50) in series [10] worked out at 1600 nM; in [6], 29.7 nM; at LSD1/CoREST complex, 33.5 nM.
On to `N[C@@H]1C[C@H]1c1ccc(NC(=O)c2cccc(NC(=O)OCc3ccccc3)c2)cc1` (racemic), for which the 50% inhibitory concentration (IC50) in [10] is above 100000 nM; in series [6], 25 nM; in [2], 11600 nM; on LSD1/CoREST complex, 42.6 nM.
Turning to `CN1CCN(c2ccc(C(=O)Nc3ccc([C@@H]4C[C@H]4N)cc3)cc2)CC1.Cl.Cl` (racemic), the Tmax in series [11] came out at 12 h. Moreover, the concentration for half-maximal inhibition (IC50) on LSD1/CoREST complex is 189 nM.
`N[C@@H]1C[C@H]1c1ccc(NC(=O)c2ccc(N3CCOCC3)cc2)cc1` (racemic): the IC50 in [10] was 600 nM; in series [6], 54.8 nM; in series [2], 74700 nM; on LSD1/CoREST complex, 61.5 nM.
For the compound `CN1CCC(c2ccc(C(=O)Nc3ccc([C@@H]4C[C@H]4N)cc3)cc2)CC1.Cl` (racemic), the fold change (FC) amounted to 3.4 in series [4] and 4.1 in series [5]. Besides, the Tmax in series [11] came out at 18 h. Besides, the half-maximal inhibitory concentration (IC50) on LSD1/CoREST complex came to 51.2 nM.
Regarding `CN1CCN(c2ccc(C(=O)Nc3ccc([C@@H]4C[C@H]4N)cc3)cc2)CC1` (racemic), the fold change (FC) turned out to be 3.2 in series [4] and 4.9 in series [5].
On to `N[C@@H]1C[C@H]1c1ccc(NC(=O)c2ccc(N3CCOCC3)c(NC(=O)OCc3ccccc3)c2)cc1` (relative stereo), for which the figures for the fold change (FC) in series [4] and in [5] were 3.8 and 4.8, respectively. Further, the 50% inhibitory concentration (IC50) in series [10] stood at 62900 nM; in series [6], 193 nM; in series [2], 5700 nM; on LSD1/CoREST complex, 61.4 nM. The inhibition at 0.25 µM in series [1] was found to be 59%.
In the case of `N[C@@H]1C[C@H]1c1ccc(NC(=O)c2ccc(N3CCCCC3)c(NC(=O)OCc3ccccc3)c2)cc1` (relative stereo), on LSD1/CoREST complex, the IC50 amounted to 308 nM.
With `CN1CCN(c2ccc(C(=O)Nc3ccc([C@@H]4C[C@H]4N)cc3)cc2NC(=O)OCc2ccccc2)CC1` (relative stereo), the values for the fold change (FC) in series [4] and in series [5] were 3 and 4.5, respectively. In addition, the IC50 is above 100000 nM in series [10], 1000 nM in series [6] and 4300 nM in [2]. For the same compound, the inhibition at 0.25 µM in series [1] was 57%. Moreover, the Ratio IC50 in the series listed under Homo sapiens was above 10.
Consider `N[C@@H]1C[C@H]1c1ccc(NC(=O)c2ccc(NC(=O)OCc3ccccc3)c(N3CCOCC3)c2)cc1` (relative stereo), for which the fold change (FC) was 3.2 in series [4] and 5.6 in series [5]. Also, the IC50 in series [10] was 27800 nM; in [6], 345 nM; in [2] it was 14900 nM. The inhibition at 0.25 µM in [1] was 57%.
